Assays:
Heat shock protein HSP90 [1] = target: T1, Heat shock protein HSP90 (Homo sapiens, UniProt P07900+P08238); experiment: Inhibition of HSP90 ATPase activity (unknown origin); assay type: protein assay
HCT-116 = experiment: Cytotoxicity against human HCT116 cells assessed as cell growth inhibition; assay type: functional, cell-based
Heat shock protein HSP90 [2] = target: T1, Heat shock protein HSP90; experiment: Inhibition of HSP90 (unknown origin) assessed as HER2 degradation by cell-based assay
A2780 [3] = experiment: Cytotoxicity against human A2780 cells assessed as cell growth inhibition; assay type: functional, cell-based
NCI-H1975 = experiment: Antitumor activity against human NCI-H1975 cells xenografted in BALB/c athymic nu/nu mouse assessed as tumor growth inhibition at 200 mg/kg, iv administered once a week for 3 weeks relative to control; assay type: functional; conditions: 504 h, read-out: TGI
In short: (§1)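 Athymic BALB/c-nu/nude mice bearing NCI-H1975 human lung carcinoma xenografts, n = 6 per group. Compounds were given i.v. at 200 mg/kg once weekly for three weeks. Deaths and body weight loss were recorded. Tumor growth inhibition was calculated from mean treated versus mean control tumor volumes.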

A2780 [4] = experiment: Antitumor activity against human A2780 cells xenografted in BALB/c nu/nu mouse assessed as tumor growth inhibition at 50 mg/kg, iv administered 3 times a week for 2 weeks starting from 5 to 6 days post tumor inoculation relative to control; assay type: functional; conditions: read-out: TGI
In short: (§2)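 Human A2780 ovarian adenocarcinoma cells were cultured and implanted into BALB/c-nu/nude mice, n = 6 per group. Tumor size and volume were measured 5 or 6 days later. Compounds were suspended in 1% carboxymethyl cellulose and given intravenously. Deaths and body weight were monitored. Tumor growth inhibition = [1 − (mean treated tumor volume)/(mean control tumor volume)] × 100%.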

[5] = Toxicity in BALB/c athymic nu/nu mouse xenografted with human NCI-H1975 cells assessed as mouse death at 200 mg/kg, iv administered once a week for 3 weeks; assay type: organism-based; conditions: in vivo, 504 h; in short: as §1
[6] = Toxicity in BALB/c athymic nu/nu mouse xenografted with human NCI-H1975 cells assessed as effect on body weight at 200 mg/kg, iv administered once a week for 3 weeks; assay type: organism-based; conditions: in vivo, 504 h; in short: as §1
[7] = Toxicity in BALB/c nu/nu mouse xenografted with human A2780 cells assessed as mouse death at 50 mg/kg, iv administered 3 times a week for 2 weeks starting from 5 to 6 days post tumor inoculation; assay type: organism-based; conditions: in vivo; in short: as §2
[8] = Toxicity in BALB/c nu/nu mouse xenografted with human A2780 cells assessed as effect on body weight at 50 mg/kg, iv administered 3 times a week for 2 weeks starting from 5 to 6 days post tumor inoculation; assay type: organism-based; conditions: in vivo; in short: as §2

| Structure (SMILES) | IC50 (Heat shock protein HSP90 [1]) [nM] | IC50 (HCT-116) [nM] | IC50 (Heat shock protein HSP90 [2]) [nM] | IC50 (A2780 [3]) [nM] | inhibition in vivo at 200 mg/kg (NCI-H1975) [%] | inhibition in vivo at 50 mg/kg (A2780 [4]) [%] | Activity [5] | Activity [6] | Activity [7] | Activity [8] |
| --- | --- | --- | --- | --- | --- | --- | --- | --- | --- | --- |
| CCNC(=O)c1noc(-c2cc(C(C)C)c(O)cc2O)c1-c1cc(COCC(=O)OC)no1 | 443 | 262 | – | – | – | – | – | – | – | – |
| CCNC(=O)c1noc(-c2cc(C(C)C)c(O)cc2O)c1-c1cc(CN)no1 | 674 | 84 | 171 | – | – | – | – | – | – | – |
| CCNC(=O)c1noc(-c2cc(C(C)C)c(O)cc2O)c1-c1cc(CN2CCOCC2)no1 | 595 | 28 | 50 | – | – | – | – | – | – | – |
| CCNC(=O)c1noc(-c2cc(C(C)C)c(O)cc2O)c1-c1cnn(CC)c1 | 532 | 26 | 13 | 30 | – | – | – | – | – | – |
| CCNC(=O)c1noc(-c2cc(C(C)C)c(O)cc2O)c1-c1cnn(C(C)C)c1 | 542 | 21 | 19 | 21 | – | – | – | – | – | – |
| CCCNCc1cc(-c2c(C(=O)NCC)noc2-c2cc(C(C)C)c(O)cc2O)on1 | 465 | 117 | 24 | – | – | – | – | – | – | – |
| CCNC(=O)c1noc(-c2cc(C(C)C)c(O)cc2O)c1-c1cc(CN2CCN(C)CC2)no1 | 572 | 340 | – | – | – | – | – | – | – | – |
| CCNC(=O)c1noc(-c2cc(C(C)C)c(O)cc2O)c1-c1cc(C(N)=O)no1 | 657 | 79 | 52 | 15 | – | – | – | – | – | – |
| CCNC(=O)c1noc(-c2cc(C(C)C)c(O)cc2O)c1-c1cc(CN2CCCCC2)no1 | 752 | 93 | 62 | 62 | – | – | – | – | – | – |
| CCNC(=O)c1noc(-c2cc(C(C)C)c(O)cc2O)c1-c1cc(CN(C)C)no1 | 490 | 92 | 33 | 31 | – | – | – | – | – | – |
| CCNC(=O)c1noc(-c2cc(C(C)C)c(O)cc2O)c1-c1cc(COS(C)(=O)=O)no1 | 476 | 400 | – | – | – | – | – | – | – | – |
| CCNC(=O)c1noc(-c2cc(C(C)C)c(O)cc2O)c1-c1cn[nH]c1 | 469 | 43 | 13 | 38 | 55.4 | 47.6 | Non-Toxic | Non-Toxic | Non-Toxic | Non-Toxic |
| CCNC(=O)c1noc(-c2cc(C(C)C)c(O)cc2O)c1-c1cc(CNCCO)no1 | 975 | 111 | – | – | – | – | – | – | – | – |
| CCNC(=O)c1noc(-c2cc(C(C)C)c(O)cc2O)c1-c1cc(CNC(C)=O)no1 | 500 | 167 | 71 | – | – | – | – | – | – | – |
| CCNC(=O)c1noc(-c2cc(C(C)C)c(O)cc2O)c1-c1cc(CN2CCCC2)no1 | 686 | 51 | 38 | 55 | – | – | – | – | – | – |
| CCNC(=O)c1noc(-c2cc(C(C)C)c(O)cc2O)c1-c1cc(CC#N)no1 | 470 | 79 | – | – | – | – | – | – | – | – |
| CCNC(=O)c1noc(-c2cc(C(C)C)c(O)cc2O)c1-c1cc(CF)no1 | 410 | 63 | 27 | 28 | – | – | – | – | – | – |
| CCCN(CCC)Cc1cc(-c2c(C(=O)NCC)noc2-c2cc(C(C)C)c(O)cc2O)on1 | 413 | 183 | 117 | – | – | – | – | – | – | – |
| CCNC(=O)c1noc(-c2cc(C(C)C)c(O)cc2O)c1-c1cc(C(=O)NC)no1 | 489 | 124 | 24 | 100 | – | – | – | – | – | – |
| CCNC(=O)c1noc(-c2cc(C(C)C)c(O)cc2O)c1-c1ccn(C(C)C)n1 | 543 | 19 | 14 | 45 | – | 49.8 | – | – | Non-Toxic | Non-Toxic |
